This is an account of results in publication PMC7453301 (Journal of Pesticide Science, 2020).

One may read the solubility as the dissolved amount per volume that the medium holds. Broadly, the IC50 is the concentration that gives 50% inhibition.

Converted amounts (≈) assume the structure as drawn. A value given as a limit tells only on which side of the number the result lay.

One data set can be described thus: Solubility in water. In kind it is physicochemical. The essentials:
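Water solubility measured at 20°C, reported in mg/L.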

The next data set has as its system Marssonina blotch. In words: Field trials, apple Marssonina blotch. The following applies: PARADE 15FL; field trials Aomori Prefecture 2010 and 2013. The format is in vivo.
The test system of data set [1] is SDH derived from Sclerotinia minor. The data set is described as follows: SDH inhibition, DCIP method. The format is biochemical. Conditions: read-out: SDH IC50.
Data set [2] concerns the target SDH derived from Botrytis cinerea (Botrytis cinerea, UniProt A0A384J5E4+D2IH01+D2IH03). In words: SDH inhibition, DCIP method. In kind it is biochemical.
Data set [3] addresses SDH derived from Blumeria graminis (Blumeria graminis, UniProt N1J5Q8+N1JC31+N1JIS1). In words: SDH inhibition, DCIP method. The format is biochemical.
The target of data set [4] is SDH derived from Venturia inaequalis (Venturia inaequalis, UniProt A0A0H4U4T0+A0A370JIY7+A0A8H3Z7E8). In words: SDH inhibition, DCIP method. In kind it is biochemical. The following applies: read-out: SDH IC50.
SDH derived from Venturia inaequalis, sequence (A0A0H4U4T0 26-281): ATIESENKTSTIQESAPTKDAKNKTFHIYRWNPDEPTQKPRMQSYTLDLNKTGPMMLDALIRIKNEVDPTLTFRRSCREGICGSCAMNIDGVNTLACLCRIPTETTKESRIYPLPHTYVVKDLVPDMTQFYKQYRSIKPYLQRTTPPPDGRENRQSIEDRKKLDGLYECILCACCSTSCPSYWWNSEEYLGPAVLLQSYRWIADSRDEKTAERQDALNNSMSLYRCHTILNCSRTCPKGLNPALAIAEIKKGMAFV
SDH derived from Venturia inaequalis, sequence (A0A370JIY7 44-187): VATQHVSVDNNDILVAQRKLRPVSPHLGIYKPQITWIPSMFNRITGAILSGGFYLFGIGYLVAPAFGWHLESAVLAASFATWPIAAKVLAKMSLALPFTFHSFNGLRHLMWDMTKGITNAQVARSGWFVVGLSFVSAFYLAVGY
SDH derived from Venturia inaequalis, sequence (A0A8H3Z7E8 72-200): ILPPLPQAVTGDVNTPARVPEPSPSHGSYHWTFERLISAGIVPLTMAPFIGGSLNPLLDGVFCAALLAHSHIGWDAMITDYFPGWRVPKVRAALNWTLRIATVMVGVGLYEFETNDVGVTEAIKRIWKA
SDH derived from Venturia inaequalis, sequence (A0A8H3ZBE1 860-1473 partner): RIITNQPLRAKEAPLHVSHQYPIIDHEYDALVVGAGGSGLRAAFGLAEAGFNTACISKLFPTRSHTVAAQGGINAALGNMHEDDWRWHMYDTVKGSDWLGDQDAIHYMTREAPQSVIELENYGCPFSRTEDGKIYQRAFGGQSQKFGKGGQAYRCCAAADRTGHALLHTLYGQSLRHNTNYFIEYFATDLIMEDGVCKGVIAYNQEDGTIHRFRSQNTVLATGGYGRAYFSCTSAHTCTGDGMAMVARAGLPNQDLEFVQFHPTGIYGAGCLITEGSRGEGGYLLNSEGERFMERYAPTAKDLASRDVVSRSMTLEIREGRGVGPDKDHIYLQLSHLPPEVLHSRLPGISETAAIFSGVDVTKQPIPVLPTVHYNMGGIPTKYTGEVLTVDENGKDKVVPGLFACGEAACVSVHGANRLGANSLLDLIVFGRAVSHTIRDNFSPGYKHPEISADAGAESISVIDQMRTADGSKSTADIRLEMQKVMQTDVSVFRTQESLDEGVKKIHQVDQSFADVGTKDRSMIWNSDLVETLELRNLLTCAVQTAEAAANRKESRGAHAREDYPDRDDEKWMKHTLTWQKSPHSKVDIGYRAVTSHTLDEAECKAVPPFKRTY
Data set [5] concerns SDH derived from Alternaria brassicae. In words: SDH inhibition, DCIP method. In kind it is biochemical. The following applies: read-out: SDH IC50.
For data set [6], the target named is SDH derived from Magnaporthe oryzae (Pyricularia oryzae, UniProt A0ABQ8NN34+G4N2P5+G4NB04). In kind it is biochemical. Conditions: read-out: SDH IC50.
Data set [7] has as its target SDH derived from Puccinia recondita (Puccinia triticina, UniProt A0A0C4ES27+A0A180H0E4+A0A915VLF5). The data set is described as follows: SDH inhibition, DCIP method. The format is biochemical. The following applies: read-out: SDH IC50.
Data set [8] concerns the target SDH derived from Rhizoctonia solani (Rhizoctonia solani, UniProt A0A074S2N8+A0A0B7FBK7+A0A0B7FK09). The data set is described as follows: SDH inhibition, DCIP method. In kind it is biochemical. Conditions: read-out: SDH IC50.
The subject of data set [9] is SDH derived from Pythium aphanidermatum. In words: SDH inhibition, DCIP method. The format is biochemical.
For data set [10], the target named is SDH derived from Brassica oleracea (Cabbage) (Brassica oleracea, UniProt A0A0D3B707+A0A0D3E0G9+A0A0D3EGP9). The data set is described as follows: SDH inhibition, DCIP method. In kind it is biochemical. Conditions: nontarget SDH.
Data set [11] addresses SDH derived from Solanum lycopersicum (Tomato) (Solanum lycopersicum, UniProt D2KQI9+Q952Q7+Q952R1). The data set is described as follows: SDH inhibition, DCIP method. In kind it is biochemical. Conditions: nontarget SDH.
The target in data set [12] is SDH derived from Cucumis sativus (Cucumber) (Cucumis sativus, UniProt A0A0A0LBZ3+G3EIY8+G3EJ03). In words: SDH inhibition, DCIP method. The format is biochemical. The following applies: nontarget SDH.
In data set [13] the target is SDH derived from Mus musculus (Mouse) (Mus musculus, UniProt Q9CQA3+Q9CXV1+Q9CZB0). The data set is described as follows: SDH inhibition, DCIP method. In kind it is biochemical.
SDH derived from Mus musculus (Mouse), sequence (Q9CQA3 31-282): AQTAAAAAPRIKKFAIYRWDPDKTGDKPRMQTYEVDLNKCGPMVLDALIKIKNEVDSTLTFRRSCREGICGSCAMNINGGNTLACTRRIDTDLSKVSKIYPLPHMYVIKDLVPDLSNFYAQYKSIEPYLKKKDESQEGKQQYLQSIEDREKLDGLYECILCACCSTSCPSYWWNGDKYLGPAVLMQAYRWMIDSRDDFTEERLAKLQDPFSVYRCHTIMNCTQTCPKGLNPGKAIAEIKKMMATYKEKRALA
SDH derived from Mus musculus (Mouse), sequence (Q9CZB0 30-169): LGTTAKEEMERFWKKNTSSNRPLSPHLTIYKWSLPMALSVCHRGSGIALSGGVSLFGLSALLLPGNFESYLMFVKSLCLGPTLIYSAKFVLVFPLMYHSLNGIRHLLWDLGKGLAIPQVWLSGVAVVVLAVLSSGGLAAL
SDH derived from Mus musculus (Mouse), sequence (Q9CXV1 57-159): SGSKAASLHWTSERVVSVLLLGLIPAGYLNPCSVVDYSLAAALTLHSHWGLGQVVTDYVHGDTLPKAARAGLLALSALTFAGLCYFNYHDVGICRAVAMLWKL
SDH derived from Mus musculus (Mouse), sequence (Q8K2B3 43-664 partner): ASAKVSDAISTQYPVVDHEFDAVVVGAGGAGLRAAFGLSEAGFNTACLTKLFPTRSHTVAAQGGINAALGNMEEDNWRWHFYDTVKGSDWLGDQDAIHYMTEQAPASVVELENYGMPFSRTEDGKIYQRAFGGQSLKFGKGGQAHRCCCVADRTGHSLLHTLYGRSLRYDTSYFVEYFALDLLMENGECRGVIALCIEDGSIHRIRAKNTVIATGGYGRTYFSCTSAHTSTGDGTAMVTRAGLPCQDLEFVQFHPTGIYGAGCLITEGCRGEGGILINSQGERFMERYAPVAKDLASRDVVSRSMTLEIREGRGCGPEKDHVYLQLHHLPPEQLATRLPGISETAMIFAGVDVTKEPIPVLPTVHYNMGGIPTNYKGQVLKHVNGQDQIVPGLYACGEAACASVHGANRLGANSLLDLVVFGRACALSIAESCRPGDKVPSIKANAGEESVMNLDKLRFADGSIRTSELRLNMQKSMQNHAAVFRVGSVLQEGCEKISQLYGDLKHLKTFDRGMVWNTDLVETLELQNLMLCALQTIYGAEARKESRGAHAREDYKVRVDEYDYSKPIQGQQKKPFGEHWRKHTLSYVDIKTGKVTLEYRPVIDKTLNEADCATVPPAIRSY
The next data set deals with Gray mold (Cucumber). The following applies: cited from earlier work.
The test system of the next data set is Brown rust (Wheat). Conditions: cited from earlier work.
The test system of another data set is Powdery mildew (Barley). The following applies: cited from earlier work.
Another data set concerns Sclerotinia sclerotiorum. The following applies: cited from earlier work.

SDH derived from Botrytis cinerea, sequence (A0A384J5E4 30-300): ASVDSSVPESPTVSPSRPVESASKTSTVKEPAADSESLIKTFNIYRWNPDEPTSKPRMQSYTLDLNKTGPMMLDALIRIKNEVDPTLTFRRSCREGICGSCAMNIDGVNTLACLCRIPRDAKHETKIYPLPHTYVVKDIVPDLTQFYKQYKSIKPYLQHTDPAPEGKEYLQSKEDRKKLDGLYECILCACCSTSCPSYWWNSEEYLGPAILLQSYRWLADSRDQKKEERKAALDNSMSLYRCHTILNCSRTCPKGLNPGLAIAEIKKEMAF
SDH derived from Botrytis cinerea, sequence (D2IH03 46-189): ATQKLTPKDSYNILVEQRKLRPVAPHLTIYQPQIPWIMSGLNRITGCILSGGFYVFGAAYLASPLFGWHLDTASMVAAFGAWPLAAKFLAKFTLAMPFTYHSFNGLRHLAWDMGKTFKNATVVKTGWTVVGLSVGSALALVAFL
SDH derived from Botrytis cinerea, sequence (D2IH01 64-192): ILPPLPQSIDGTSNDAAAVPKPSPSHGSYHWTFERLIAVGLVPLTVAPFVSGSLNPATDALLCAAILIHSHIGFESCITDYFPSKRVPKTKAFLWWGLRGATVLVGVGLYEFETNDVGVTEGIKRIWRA
SDH derived from Botrytis cinerea, sequence (A0A384K456 34-647 partner): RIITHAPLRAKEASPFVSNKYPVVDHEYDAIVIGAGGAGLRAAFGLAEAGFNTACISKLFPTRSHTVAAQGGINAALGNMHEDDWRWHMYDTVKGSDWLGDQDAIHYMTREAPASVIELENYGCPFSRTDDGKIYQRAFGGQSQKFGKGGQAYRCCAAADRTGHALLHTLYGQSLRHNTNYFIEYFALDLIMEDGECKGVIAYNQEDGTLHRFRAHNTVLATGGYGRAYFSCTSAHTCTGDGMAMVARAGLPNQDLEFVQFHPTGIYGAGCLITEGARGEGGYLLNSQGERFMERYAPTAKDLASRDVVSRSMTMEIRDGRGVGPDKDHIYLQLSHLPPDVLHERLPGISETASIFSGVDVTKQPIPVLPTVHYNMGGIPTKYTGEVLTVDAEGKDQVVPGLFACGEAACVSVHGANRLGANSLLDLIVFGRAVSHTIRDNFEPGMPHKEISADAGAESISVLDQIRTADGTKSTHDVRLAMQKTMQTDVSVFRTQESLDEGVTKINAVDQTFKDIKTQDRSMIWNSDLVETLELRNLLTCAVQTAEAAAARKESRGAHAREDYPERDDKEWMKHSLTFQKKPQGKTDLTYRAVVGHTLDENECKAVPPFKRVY
SDH derived from Blumeria graminis, sequence (N1J5Q8 1-245): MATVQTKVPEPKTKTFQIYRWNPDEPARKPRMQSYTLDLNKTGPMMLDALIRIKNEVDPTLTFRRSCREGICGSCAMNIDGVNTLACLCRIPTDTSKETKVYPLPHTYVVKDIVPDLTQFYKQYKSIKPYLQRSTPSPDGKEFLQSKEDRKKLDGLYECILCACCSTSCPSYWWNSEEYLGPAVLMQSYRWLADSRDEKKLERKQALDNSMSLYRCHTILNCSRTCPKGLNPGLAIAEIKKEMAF
SDH derived from Blumeria graminis, sequence (N1JC31 44-188): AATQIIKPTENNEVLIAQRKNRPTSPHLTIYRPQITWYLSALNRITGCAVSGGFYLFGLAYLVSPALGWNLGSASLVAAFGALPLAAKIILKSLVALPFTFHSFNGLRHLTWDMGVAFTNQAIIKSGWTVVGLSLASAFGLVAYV
SDH derived from Blumeria graminis, sequence (N1JIS1 58-186): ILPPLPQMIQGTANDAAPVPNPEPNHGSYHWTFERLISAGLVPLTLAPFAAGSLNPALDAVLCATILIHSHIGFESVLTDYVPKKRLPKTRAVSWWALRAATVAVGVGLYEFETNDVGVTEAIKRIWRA
SDH derived from Blumeria graminis, sequence (N1JEV1 49-662 partner): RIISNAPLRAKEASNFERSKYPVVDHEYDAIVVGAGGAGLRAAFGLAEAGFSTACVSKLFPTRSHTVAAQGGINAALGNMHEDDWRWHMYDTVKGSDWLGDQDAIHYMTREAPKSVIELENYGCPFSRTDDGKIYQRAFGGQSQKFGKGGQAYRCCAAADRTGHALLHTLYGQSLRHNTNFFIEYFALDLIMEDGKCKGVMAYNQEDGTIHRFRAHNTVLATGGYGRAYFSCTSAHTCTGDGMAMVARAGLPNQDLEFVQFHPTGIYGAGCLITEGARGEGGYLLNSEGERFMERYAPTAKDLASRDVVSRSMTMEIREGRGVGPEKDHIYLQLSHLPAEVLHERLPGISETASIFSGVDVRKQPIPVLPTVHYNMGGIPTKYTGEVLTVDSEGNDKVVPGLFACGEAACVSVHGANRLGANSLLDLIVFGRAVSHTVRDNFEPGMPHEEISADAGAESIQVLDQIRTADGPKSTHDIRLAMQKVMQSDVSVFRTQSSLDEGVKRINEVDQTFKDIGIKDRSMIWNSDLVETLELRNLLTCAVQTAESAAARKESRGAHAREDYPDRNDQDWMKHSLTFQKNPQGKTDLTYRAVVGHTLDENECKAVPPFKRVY

Molecule `O=C(Nc1ccccc1-c1ccc(F)c(F)c1)c1nccnc1C(F)(F)F` [Compound 9, N-(3′,4′-difluorobiphenyl-2-yl)-3-(trifluoromethyl)pyrazine-2-carboxamide] returned a solubility in the data set “Solubility in water” of 2.32 µg/mL (≈ 6.12 µM). The “residual activity against Marssonina blotch of apple” value with Marssonina blotch is recorded as “excellent residual activity”. For the same molecule, the IC50 in data set [1] is 0.7 nM; in [2], 4.1 nM; in [3], 5.8 nM; in [4] it was 18.9 nM; in data set [5], 2.1 nM; in data set [6] it was 2500 nM. The IC50 is 14.4 nM in data set [7]; 5.9 nM in data set [8]; > 8000 nM in [9] (read-out: SDH IC50, Pythium aphanidermatum); > 32000 nM in data set [13]. For the same molecule, the SDH inhibitory activity result is given as “no inhibitory activity” in data set [9] (oomycete Pythium aphanidermatum); “did not show any inhibitory activity” in data set [10]; “did not show any inhibitory activity” in data set [11]; “did not show any inhibitory activity” in data set [12]; “did not show any inhibitory activity” in [13] (nontarget SDH, mice). For the same molecule, the “Fungicidal activity EC80, Gray mold (Cucumber)” value with Gray mold (Cucumber) was 2–10 mg a.i./L. In addition, in the data set with Brown rust (Wheat), the “Fungicidal activity EC80, Brown rust (Wheat)” value is listed as 0.5–2 mg a.i./L. In the data set on Powdery mildew (Barley), the “Fungicidal activity EC80, Powdery mildew (Barley)” value is on record as 0.5–2 mg a.i./L. For the same molecule, the “inhibition activity against apothecium formation” value with Sclerotinia sclerotiorum is on record as “exhibits inhibition activity”.
